Experimental data from different studies.
Compare with care: the assays were run in different laboratories.
Organism: Mycobacterium tuberculosis
Read-out: microbial growth

CCOc1cc(C=NNC(N)=S)ccc1OC(=O)CN1C(=O)CSC1=O
MIC (resazurin; H37RV): 0.63 µM

O=c1[nH]c2nc(-c3cccnc3)sc2c(=O)n1O
MIC: > 100 µM

C#CCNC(=O)c1c(-c2ccc(OC)cc2)oc2ccc(O)c(CN3CCCCC3)c12
MIC (CDC1551): 0.8 µM

Clc1ccc(CCNc2cc(-c3ccccn3)nc3nnc(C4CC4)n23)cc1
MIC (H37RV; 5 days): 17 to 50 µM

NC(=S)NN=Cc1ccc(OC(=O)CN2C(=O)CSC2=O)c(Cl)c1
MIC (resazurin; H37RV): 5.17 µM

NNC(=O)c1ccncc1
MIC (H37RA): 0.34 µM

CC(CNc1cc(-c2ccccn2)nc2nncn12)c1ccccc1 (centres unmarked)
MIC (H37RV; 5 days): > 100 µM

NNC(=O)c1ccncc1
MIC (resazurin; H37RV; 7 days): 0.05 mg/L

CC(=O)NC[C@H]1CN(c2ccc(N3CCOCC3)c(F)c2)C(=O)O1
MIC (resazurin; H37RV; 21 days): 0.003 mg/L

CC(C)c1nc2[nH]c(=O)n(O)c(=O)c2s1
MIC: 65.4 µM

CCCc1ccc(CNc2cc(-c3ccccn3)nc3nncn23)cc1
MIC (H37RV; 5 days): > 100 µM

[H]/N=C(/N)N[C@H]1[C@H](O)[C@@H](O)[C@H](O[C@@H]2O[C@@H](C)[C@](O)(C=O)[C@H]2O[C@@H]2O[C@@H](CO)[C@H](O)[C@@H](O)[C@@H]2NC)[C@@H](N/C(N)=N\[H])[C@@H]1O
MIC (resazurin; 21 days): 64 mg/L

FC(F)(F)c1ccc(CCNc2cc(-c3ccccn3)nc3nncn23)cc1
MIC (H37RV): 0.53 µM

COc1nc2ccc(Br)cc2cc1[C@@H](c1ccccc1)[C@@](O)(CCN(C)C)c1cccc2ccccc12
MIC (H37RV): 0.31 µM

O=c1[nH]c2nc(-c3ccccc3)sc2c(=O)n1O
MIC: 12.8 µM

COc1c(N2C[C@@H]3CCCN[C@@H]3C2)c(F)cc2c(=O)c(C(=O)O)cn(C3CC3)c12
MIC (H37RV): 0.125 mg/L

NNC(=O)c1ccncc1
MIC (H37RV): 0.62 µM

CC[C@@H](CO)NCCN[C@@H](CC)CO
MIC (resazurin; H37RV): 2.45 µM

Cc1ccc(CCNc2cc(C3CCCO3)nc3nncn23)cc1 (centres unmarked)
MIC (H37RV): 47 µM

CO[C@H]1/C=C/O[C@@]2(C)Oc3c(C)c(O)c4c(O)c(c(/C=N/N5CCN(C)CC5)c(O)c4c3C2=O)NC(=O)/C(C)=C\C=C\[C@H](C)[C@H](O)[C@@H](C)[C@@H](O)[C@@H](C)[C@H](OC(C)=O)[C@@H]1C
MIC (resazurin; 21 days): 64 mg/L

FC(F)(F)c1ccc(CCNc2cc(-c3ccccn3)nc3nnc(C4CC4)n23)cc1
MIC (H37RV; 5 days): 17 to 50 µM

CCc1cc(=O)c2c(OCC(O)CN3CCC(C)CC3)c3ccoc3c(OC)c2o1 (centres unmarked)
MIC (resazurin; H37RV; 21 days): 32 mg/L

CCOC(=O)c1c(-c2ccc(OC)cc2)oc2ccc(OCc3cn(C[C@H]4O[C@H](O[C@H]5O[C@H](CO)[C@@H](O)[C@H](O)[C@H]5O)[C@H](O)[C@@H](O)[C@@H]4O)nn3)c(CN3CCCCC3)c12
MIC (CDC1551): 77.3 µM

CC[C@@H](CO)NCCN[C@@H](CC)CO
MIC (resazurin; H37RV; 5 days): 1 mg/L

O=C(Cc1ccccc1)Nc1cc(-c2ccccn2)nc2nncn12
MIC (H37RV): 2 µM

CCc1cc(=O)c2c(OCC(O)CN(CC)CC)c3ccoc3c(OC)c2o1 (centres unmarked)
MIC (resazurin; H37RV; 21 days): 128 mg/L

C#CC[N+]1(CC)CCc2c(sc(NC(=O)c3c(F)c(F)c(F)c(F)c3F)c2C(=O)OCC)C1 (centres unmarked)
MIC (CDC1551): 5.8 µM

NNC(=O)c1ccncc1
MIC (resazurin; H37RV; 21 days): 0.0625 mg/L

Cc1nc2[nH]c(=O)n(O)c(=O)c2s1
MIC: 20.4 µM

CCc1cc(=O)c2c(OCC(O)CNC(C)(C)C)c3ccoc3c(OC)c2o1 (centres unmarked)
MIC (resazurin; 21 days): 32 mg/L

NC(=S)NN=Cc1ccc(OC(=O)CN2C(=O)CSC2=O)c(Br)c1
MIC (resazurin; H37RV): 9.27 µM

CCc1cc(=O)c2c(O)c3ccoc3c(OC)c2o1
MIC (resazurin; 21 days): 128 mg/L

O=[N+]([O-])c1cn2c(n1)OC[C@@H](OCc1ccc(OC(F)(F)F)cc1)C2
MIC (H37RV): 0.125 mg/L

Brc1ccc(CCNc2cc(-c3ccccn3)nc3nncn23)cc1
MIC (H37RV): 1.1 µM

CO[C@H]1/C=C/O[C@@]2(C)Oc3c(C)c(O)c4c(O)c(c(/C=N/N5CCN(C6CCCC6)CC5)c(O)c4c3C2=O)NC(=O)/C(C)=C\C=C\[C@H](C)[C@H](O)[C@@H](C)[C@@H](O)[C@@H](C)[C@H](OC(C)=O)[C@@H]1C
MIC (resazurin; H37RV; 7 days): 0.2 mg/L

NNC(=O)c1ccncc1
MIC (resazurin; H37RV): 0.228 µM

CCOC(=O)c1c(-c2ccc(OC)cc2)oc2ccc(O)c(CN3CCN(Cc4cn(C[C@H]5O[C@H](O[C@H]6O[C@H](CO)[C@@H](O)[C@H](O)[C@H]6O)[C@H](O)[C@@H](O)[C@@H]5O)nn4)CC3)c12
MIC (CDC1551): 5.3 µM

CO[C@H]1/C=C/O[C@@]2(C)Oc3c(C)c(O)c4c(O)c(c(/C=N/N5CCN(C)CC5)c(O)c4c3C2=O)NC(=O)/C(C)=C\C=C\[C@H](C)[C@H](O)[C@@H](C)[C@@H](O)[C@@H](C)[C@H](OC(C)=O)[C@@H]1C
MIC (resazurin; H37RV; 5 days): 0.03 mg/L
